Results as given in ChEMBL document CHEMBL4152323, “N-(1,3,4-oxadiazol-2-yl)benzamide analogs, bacteriostatic agents against methicillin- and vancomycin-resistant bacteria” (Eur J Med Chem, 2018).
≈ marks a conversion by molar mass, not a printed value. Calls of active or inactive are those of the source. The calls are words filed in the database; no cut-off is given here.

Legend:
Staphylococcus aureus [1] = assay: Antibacterial activity against Staphylococcus aureus assessed as growth inhibition at 16 ug/ml after 24 hrs; assay type: functional, organism-based
Procedure, shortened: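 S. aureus grown in Mueller Hinton Broth to early exponential phase, then exposed to compound (16 μg/mL; DMSO stocks 10 mg/mL) or DMSO in duplicate, 37 °C for 24 h. OD600 read; percent normalized OD600 = (X − media blank)/(DMSO control − media blank) × 100.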

Staphylococcus aureus [2] = assay: Bacteriostatic activity against Staphylococcus aureus ATCC 25923 after 20 hrs by broth microdilution method; assay type: functional; details: ATCC 25923, 20 h
Procedure, shortened: (§1)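 Broth microdilution MIC over 128 to 1 μg/mL, run alongside methicillin, linezolid and vancomycin. MIC taken as the lowest concentration with no visible growth.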

Staphylococcus aureus [3] = assay: Bacteriostatic activity against methicillin-resistant Staphylococcus aureus ATCC 33592 after 20 hrs by broth microdilution method; assay type: functional; details: ATCC 33592, 20 h; procedure, shortened: as §1
Enterococcus faecalis [4] = assay: Bacteriostatic activity against Enterococcus faecalis ATCC 29212 after 20 hrs by broth microdilution method; assay type: functional; details: ATCC 29212, 20 h; procedure, shortened: as §1
Enterococcus faecalis [5] = assay: Bacteriostatic activity against vancomycin-resistant Enterococcus faecalis ATCC 51575 after 20 hrs by broth microdilution method; assay type: functional; details: ATCC 51575, 20 h; procedure, shortened: as §1
Listeria monocytogenes = assay: Bacteriostatic activity against Listeria monocytogenes ATCC 19115 after 20 hrs by broth microdilution method; assay type: functional; details: ATCC 19115, 20 h
Procedure, shortened: (§2)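 MIC by broth microdilution across 128 to 1 μg/mL in 96-well plates, 37 °C for at least 20 h. MIC is the lowest concentration with no visible growth.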

Escherichia coli [6] = assay: Bacteriostatic activity against Escherichia coli BW25113 after 20 hrs by broth microdilution method; assay type: functional; details: BW25113, 20 h; procedure, shortened: as §2
Escherichia coli [7] = assay: Bacteriostatic activity against AcrAB-tolC deficient Escherichia coli JW5503-1 after 20 hrs by broth microdilution method; assay type: functional; details: JW5503-1, 20 h; procedure, shortened: as §2
Staphylococcus aureus [8] = assay: Antibacterial activity against methicillin-resistant Staphylococcus aureus USA300 in BALB/c mouse wound infection model assessed as reduction in bacterial burden in wound at 2% administered topically bid for 5 days relative to control; assay type: functional; design: scale not given: the % may be the effect or the level left
Procedure, shortened: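 Female BALB/c mice, eight weeks old, n = 5 per group, injected intradermally with 40 μL of 1.32×10^9 CFU/mL MRSA USA300. Once an abscess or open wound formed, it was treated topically twice daily for five days with 2% agent in petroleum jelly, with vehicle as control. Wound tissue excised 12 h after the last dose, homogenized in PBS, diluted and plated on mannitol salt agar for 16 h or more at 37 °C. CFU reduction calculated against vehicle.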

Staphylococcus aureus [9] = assay: Bacteriostatic activity against methicillin-resistant Staphylococcus aureus NRS119 clinical isolate after 20 hrs by broth microdilution method; assay type: functional; details: NRS119, 20 h; procedure, shortened: as §1
Staphylococcus aureus [10] = assay: Bacteriostatic activity against methicillin-resistant Staphylococcus aureus USA400 NRS123 clinical isolate after 20 hrs by broth microdilution method; assay type: functional; details: USA400 NRS123, 20 h; procedure, shortened: as §1
Staphylococcus aureus [11] = assay: Bacteriostatic activity against methicillin-resistant Staphylococcus aureus USA300 NRS384 clinical isolate after 20 hrs by broth microdilution method; assay type: functional; details: USA300 NRS384, 20 h; procedure, shortened: as §1
Staphylococcus aureus [12] = assay: Bacteriostatic activity against methicillin-resistant Staphylococcus aureus USA500 NRS385 clinical isolate after 20 hrs by broth microdilution method; assay type: functional; details: USA500 NRS385, 20 h; procedure, shortened: as §1
Staphylococcus aureus [13] = assay: Bacteriostatic activity against methicillin-resistant Staphylococcus aureus USA700 NRS386 clinical isolate after 20 hrs by broth microdilution method; assay type: functional; details: USA700 NRS386, 20 h; procedure, shortened: as §1
Staphylococcus aureus [14] = assay: Bacteriostatic activity against methicillin-resistant Staphylococcus aureus USA800 NRS387 clinical isolate after 20 hrs by broth microdilution method; assay type: functional; details: USA800 NRS387, 20 h; procedure, shortened: as §1
Staphylococcus aureus [15] = assay: Bacteriostatic activity against vancomycin-intermediate Staphylococcus aureus NRS1 clinical isolate after 20 hrs by broth microdilution method; assay type: functional; details: NRS1, 20 h; procedure, shortened: as §1
Staphylococcus aureus [16] = assay: Bacteriostatic activity against vancomycin-resistant Staphylococcus aureus VRS12 clinical isolate after 20 hrs by broth microdilution method; assay type: functional; details: VRS12, 20 h; procedure, shortened: as §1
Enterococcus faecium [17] = assay: Bacteriostatic activity against vancomycin-resistant Enterococcus faecium ATCC 700221 clinical isolate after 20 hrs by broth microdilution method; assay type: functional; details: ATCC 700221, 20 h
Procedure, shortened: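 Broth microdilution MIC over 128 to 1 μg/mL in Brain Heart Infusion broth, 37 °C for at least 20 h. MIC taken as the lowest concentration with no visible growth.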

Staphylococcus aureus [18] = assay: Bactericidal activity against methicillin-resistant Staphylococcus aureus NRS119 clinical isolate preincubated for 20 hrs followed by TSA plating and measured after 18 hrs; assay type: functional
Staphylococcus aureus [19] = assay: Bactericidal activity against methicillin-resistant Staphylococcus aureus USA400 NRS123 clinical isolate preincubated for 20 hrs followed by TSA plating and measured after 18 hrs; assay type: functional
Staphylococcus aureus [20] = assay: Bactericidal activity against methicillin-resistant Staphylococcus aureus USA300 NRS384 clinical isolate preincubated for 20 hrs followed by TSA plating and measured after 18 hrs; assay type: functional
Staphylococcus aureus [21] = assay: Bactericidal activity against methicillin-resistant Staphylococcus aureus USA500 NRS385 clinical isolate preincubated for 20 hrs followed by TSA plating and measured after 18 hrs; assay type: functional
Staphylococcus aureus [22] = assay: Bactericidal activity against methicillin-resistant Staphylococcus aureus USA700 NRS386 clinical isolate preincubated for 20 hrs followed by TSA plating and measured after 18 hrs; assay type: functional
Staphylococcus aureus [23] = assay: Bactericidal activity against methicillin-resistant Staphylococcus aureus USA800 NRS387 clinical isolate preincubated for 20 hrs followed by TSA plating and measured after 18 hrs; assay type: functional
Staphylococcus aureus [24] = assay: Bactericidal activity against vancomycin-intermediate Staphylococcus aureus NRS1 clinical isolate preincubated for 20 hrs followed by TSA plating and measured after 18 hrs; assay type: functional
Staphylococcus aureus [25] = assay: Bactericidal activity against vancomycin-resistant Staphylococcus aureus VRS12 clinical isolate preincubated for 20 hrs followed by TSA plating and measured after 18 hrs; assay type: functional
Enterococcus faecium [26] = assay: Bactericidal activity against vancomycin-resistant Enterococcus faecium ATCC 700221 clinical isolate preincubated for 20 hrs followed by TSA plating and measured after 18 hrs; assay type: functional
Procedure, shortened: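 MBC: 4 μL from wells with no growth in the MIC plate (Brain Heart Infusion broth, 37 °C, at least 20 h) spotted onto Tryptic Soy Agar. Read after at least 18 h at 37 °C.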

Acinetobacter baumannii = assay: Bacteriostatic activity against Acinetobacter baumannii ATCC 19606 after 20 hrs by broth microdilution method; assay type: functional; details: ATCC 19606 = CIP 70.34 = JCM 6841; procedure, shortened: as §2
Klebsiella pneumoniae = assay: Bacteriostatic activity against Klebsiella pneumoniae BAA 1706 after 20 hrs by broth microdilution method; assay type: functional; procedure, shortened: as §2
Pseudomonas aeruginosa = assay: Bacteriostatic activity against Pseudomonas aeruginosa ATCC 15442 after 20 hrs by broth microdilution method; assay type: functional; procedure, shortened: as §2

| Compound | growth inhibition (GI) (Staphylococcus aureus [1]) | MIC (Staphylococcus aureus [2]) [µg/mL] | MIC (Staphylococcus aureus [3]) [µg/mL] | MIC (Enterococcus faecalis [4]) [µg/mL] | MIC (Enterococcus faecalis [5]) [µg/mL] | MIC (Listeria monocytogenes) [µg/mL] | further results |
| --- | --- | --- | --- | --- | --- | --- | --- |
| C[C@@H]1C[C@H](C)CN(S(=O)(=O)c2ccc(C(=O)Nc3nnc(C4CCCO4)o3)cc2)C1 (some centres not stated) | inactive | – | – | – | – | – | – |
| O=C(Nc1nnc(-c2ccco2)o1)c1ccc(S(=O)(=O)N2CCOCC2)cc1 | inactive | – | – | – | – | – | – |
| O=C(Nc1nnc(-c2cccs2)o1)c1ccccc1 | inactive | – | – | – | – | – | – |
| C[C@@H]1C[C@H](C)CN(S(=O)(=O)c2ccc(C(=O)Nc3nnc(-c4ccc(Br)cc4)o3)cc2)C1 (mixture of isomers) | Active | 2 | 4 | 4 | 4 | 4 | – |
| C[C@@H]1C[C@H](C)CN(S(=O)(=O)c2ccc(C(=O)Nc3nnc(-c4ccc([N+](=O)[O-])cc4)o3)cc2)C1 (mixture of isomers) | Active | 32 | 16 | 64 | 32 | 32 | – |
| C[C@@H]1C[C@H](C)CN(S(=O)(=O)c2ccc(C(=O)Nc3nnc(-c4ccc(F)cc4)o3)cc2)C1 (mixture of isomers) | Active | 4 | 4 | 4 | 4 | 4 | – |
| C[C@@H]1C[C@H](C)CN(S(=O)(=O)c2ccc(C(=O)Nc3nnc(-c4cccc(C#N)c4)o3)cc2)C1 (mixture of isomers) | Active | 16 | 8 | 32 | 16 | 8 | – |
| C[C@@H]1C[C@H](C)CN(S(=O)(=O)c2ccc(C(=O)Nc3nnc(-c4ccc(Cl)cc4)o3)cc2)C1 (mixture of isomers) | Active | 2 | 1 | 4 | 2 | 2 | – |
| COc1ccc(-c2nnc(NC(=O)c3ccc(S(=O)(=O)N4C[C@H](C)C[C@H](C)C4)cc3)o2)cc1 (mixture of isomers) | Active | 4 | 4 | 4 | 4 | 4 | – |
| CC[C@H]1OC(=O)[C@H](C)[C@@H](O[C@H]2C[C@@](C)(OC)[C@@H](O)[C@H](C)O2)[C@H](C)[C@@H](O[C@@H]2O[C@H](C)C[C@H](N(C)C)[C@H]2O)[C@](C)(O)C[C@@H](C)C(=O)[C@H](C)[C@@H](O)[C@]1(C)O [ERYTHROMYCIN] | – | – | – | – | – | – | MIC (Escherichia coli [6]): 32 µg/mL (≈ 43.6 µM); MIC (Escherichia coli [7]): ≤ 1 µg/mL |
| CC(=O)O[C@H]1C[C@@]2(C)[C@@H](C[C@@H](O)[C@H]3[C@@]4(C)CC[C@@H](O)[C@@H](C)[C@@H]4CC[C@@]32C)/C1=C(\CCC=C(C)C)C(=O)O [FUSIDIC ACID] | – | – | – | – | – | – | Activity (Staphylococcus aureus [8]): 77.91% |
| CC(=O)NC[C@H]1CN(c2ccc(N3CCOCC3)c(F)c2)C(=O)O1 [LINEZOLID] | – | – | – | – | – | – | MIC (Staphylococcus aureus [9]): 32 µg/mL (≈ 94.9 µM); MIC (Staphylococcus aureus [10]): ≤ 1 µg/mL; MIC (Staphylococcus aureus [11]): ≤ 1 µg/mL; MIC (Staphylococcus aureus [12]): ≤ 1 µg/mL; MIC (Staphylococcus aureus [13]): ≤ 1 µg/mL; MIC (Staphylococcus aureus [14]): ≤ 1 µg/mL; MIC (Staphylococcus aureus [15]): ≤ 1 µg/mL; MIC (Staphylococcus aureus [16]): ≤ 1 µg/mL; MIC (Enterococcus faecium [17]): ≤ 1 µg/mL; MBC (Staphylococcus aureus [18]): 32 µg/mL (≈ 94.9 µM); MBC (Staphylococcus aureus [19]): 64 µg/mL (≈ 190 µM); MBC (Staphylococcus aureus [20]): 64 µg/mL (≈ 190 µM); MBC (Staphylococcus aureus [21]): 2 µg/mL (≈ 5.93 µM); MBC (Staphylococcus aureus [22]): 128 µg/mL (≈ 379 µM); MBC (Staphylococcus aureus [23]): 128 µg/mL (≈ 379 µM); MBC (Staphylococcus aureus [24]): 1 µg/mL (≈ 2.96 µM); MBC (Staphylococcus aureus [25]): 32 µg/mL (≈ 94.9 µM); MBC (Enterococcus faecium [26]): 64 µg/mL (≈ 190 µM); MIC (Escherichia coli [6]): > 128 µg/mL; MIC (Escherichia coli [7]): 8 µg/mL (≈ 23.7 µM) |
| COc1cccc(OC)c1C(=O)N[C@@H]1C(=O)N2[C@@H]1SC(C)(C)[C@@H]2C(=O)O [METHICILLIN] | – | 2 (≈ 5.26 µM) | > 128 | – | – | – | – |
| COLISTIN | – | – | – | – | – | – | MIC (Acinetobacter baumannii): < 1 µg/mL; MIC (Klebsiella pneumoniae): < 1 µg/mL; MIC (Pseudomonas aeruginosa): < 1 µg/mL |
